Consider 30 compounds from ChEMBL document CHEMBL2016554, “Synthesis, biological evaluation and molecular docking studies of 1,3,4-oxadiazole derivatives as potential immunosuppressive agents” (Bioorg Med Chem, 2012).

The nature of series [1]: Immunosuppressive activity in BALB/c mouse lymph node cells assessed as inhibition of concanavalin A-stimulated cell proliferation at 1 uM administered 24 hrs post concanavalin A stimulation and measured 72 hrs after compound dosing by MTT assay. It counts as functional. An outline of the steps: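 BALB/c mouse lymph node cells, 5 × 10^5 per well, stimulated with 5 µg/mL ConA for 24 h, then left untreated or given compound at 1 µM for 72 h. MTT added 4 h before the end, formazan dissolved in DMSO, OD570 read. Inhibition = (control OD570 − compound OD570)/control OD570 × 100, with untreated cells as control. Values are means of three experiments.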

A short description of series [2]: Cytotoxicity against BALB/c mouse lymph node cells at 10 uM after 24 hrs MTT assay. (Formazan colour is commonly taken as a measure of viable cells.)
Series [3] addresses Phosphatidylinositol 4,5-bisphosphate 3-kinase catalytic subunit beta isoform (Homo sapiens, UniProt P42338). Description: Inhibition of human wild type PI3Kbeta expressed in Sf21 cells co-expressing N-terminal His-tagged human p85a using L-alpha-phosphatidylinositol substrate by TLC based phosphor imaging.
The target in series [4] is T1, Phosphatidylinositol 4,5-bisphosphate 3-kinase catalytic subunit delta isoform (Homo sapiens, UniProt O00329).
T1 sequence (O00329 whole entry): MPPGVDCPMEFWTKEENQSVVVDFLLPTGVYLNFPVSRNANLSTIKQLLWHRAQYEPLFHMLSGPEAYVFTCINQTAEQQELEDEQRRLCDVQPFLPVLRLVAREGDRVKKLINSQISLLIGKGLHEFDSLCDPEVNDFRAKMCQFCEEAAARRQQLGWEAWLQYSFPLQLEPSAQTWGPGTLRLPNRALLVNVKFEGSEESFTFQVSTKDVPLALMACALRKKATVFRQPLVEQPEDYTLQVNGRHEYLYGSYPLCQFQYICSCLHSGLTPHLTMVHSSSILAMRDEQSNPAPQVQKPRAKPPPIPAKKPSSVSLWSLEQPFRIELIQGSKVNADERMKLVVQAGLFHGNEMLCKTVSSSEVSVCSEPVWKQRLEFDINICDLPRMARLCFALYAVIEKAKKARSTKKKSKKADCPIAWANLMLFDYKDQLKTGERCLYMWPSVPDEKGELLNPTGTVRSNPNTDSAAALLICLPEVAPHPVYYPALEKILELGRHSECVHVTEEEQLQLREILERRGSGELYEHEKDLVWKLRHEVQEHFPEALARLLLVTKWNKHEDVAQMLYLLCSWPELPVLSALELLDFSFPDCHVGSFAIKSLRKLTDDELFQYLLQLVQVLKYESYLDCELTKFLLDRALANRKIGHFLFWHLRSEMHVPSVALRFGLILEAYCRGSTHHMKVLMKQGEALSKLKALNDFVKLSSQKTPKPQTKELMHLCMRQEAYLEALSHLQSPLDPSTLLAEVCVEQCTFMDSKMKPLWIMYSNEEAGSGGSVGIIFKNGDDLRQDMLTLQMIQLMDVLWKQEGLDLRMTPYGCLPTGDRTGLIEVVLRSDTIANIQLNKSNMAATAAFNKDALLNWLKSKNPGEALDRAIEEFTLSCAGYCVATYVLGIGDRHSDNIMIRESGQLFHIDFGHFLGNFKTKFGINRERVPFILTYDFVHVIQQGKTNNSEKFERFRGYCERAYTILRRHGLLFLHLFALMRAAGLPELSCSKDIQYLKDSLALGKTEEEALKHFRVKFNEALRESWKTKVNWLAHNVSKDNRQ
Description: Inhibition of PI3Kdelta expressed in cells co-expressing N-terminal His-tagged human p85a using L-alpha-phosphatidylinositol substrate by TLC based phosphor imaging. It counts as cell-based.

For series [5], the target named is Phosphatidylinositol 4,5-bisphosphate 3-kinase catalytic subunit alpha isoform (Mus musculus, UniProt P42337). In words: Inhibition of mouse wild type PI3Kalpha expressed in Sf21 cells co-expressing N-terminal His-tagged human p85a using L-alpha-phosphatidylinositol substrate by TLC based phosphor imaging.
A short description of series [6]: Inhibition of N-terminal His-tagged bovine PI3Kgamma expressed in Sf21 cells using L-alpha-phosphatidylinositol substrate by TLC based phosphor imaging. Details: species or system Bos taurus.
Series [7] is described as follows: Induction of apoptosis in BALB/c mouse concanavalin A-stimulated lymph node cells assessed as late apoptotic cells at 16 uM administered 24 hrs post concanavalin A stimulation and measured 24 hrs after by Annexin-V-FITC/propidium iodide staining based flow cytometry (reference value: 17.49 %). It counts as functional. For orientation: In flow cytometry, cells or beads pass a laser one at a time.

A short description of series [8]: Induction of apoptosis in BALB/c mouse concanavalin A-stimulated lymph node cells assessed as late apoptotic cells at 1 uM administered 24 hrs post concanavalin A stimulation and measured 24 hrs after by Annexin-V-FITC/propidium iodide staining based flow cytometry (reference value: 17.49 %). It is filed as functional.
The nature of series [9]: Induction of apoptosis in BALB/c mouse concanavalin A-stimulated lymph node cells assessed as early apoptotic cells at 1 uM administered 24 hrs post concanavalin A stimulation and measured 24 hrs after by Annexin-V-FITC/propidium iodide staining based flow cytometry (reference value: 4.52 %). It is filed as functional.
A short description of series [10]: Induction of apoptosis in BALB/c mouse concanavalin A-stimulated lymph node cells assessed as early apoptotic cells at 16 uM administered 24 hrs post concanavalin A stimulation and measured 24 hrs after by Annexin-V-FITC/propidium iodide staining based flow cytometry (reference value: 4.52 %). It is filed as functional.
The nature of series [11]: Induction of apoptosis in BALB/c mouse concanavalin A-stimulated lymph node cells assessed as early apoptotic cells at 4 uM administered 24 hrs post concanavalin A stimulation and measured 24 hrs after by Annexin-V-FITC/propidium iodide staining based flow cytometry (reference value: 4.52 %). It is filed as functional.
The test system of series [12] is Mus musculus. Description: Induction of apoptosis in BALB/c mouse concanavalin A-stimulated lymph node cells assessed as late apoptotic cells administered 24 hrs post concanavalin A stimulation and measured 24 hrs after by Annexin-V-FITC/propidium iodide staining based flow cytometry. It counts as functional.
A short description of series [13]: Induction of apoptosis in BALB/c mouse concanavalin A-stimulated lymph node cells assessed as late apoptotic cells at 4 uM administered 24 hrs post concanavalin A stimulation and measured 24 hrs after by Annexin-V-FITC/propidium iodide staining based flow cytometry (reference value: 17.49 %). It is filed as functional.

pIC50: −log10 of the molar value.

Chain of Phosphatidylinositol 4,5-bisphosphate 3-kinase catalytic subunit beta isoform (P42338 whole entry, canonical isoform): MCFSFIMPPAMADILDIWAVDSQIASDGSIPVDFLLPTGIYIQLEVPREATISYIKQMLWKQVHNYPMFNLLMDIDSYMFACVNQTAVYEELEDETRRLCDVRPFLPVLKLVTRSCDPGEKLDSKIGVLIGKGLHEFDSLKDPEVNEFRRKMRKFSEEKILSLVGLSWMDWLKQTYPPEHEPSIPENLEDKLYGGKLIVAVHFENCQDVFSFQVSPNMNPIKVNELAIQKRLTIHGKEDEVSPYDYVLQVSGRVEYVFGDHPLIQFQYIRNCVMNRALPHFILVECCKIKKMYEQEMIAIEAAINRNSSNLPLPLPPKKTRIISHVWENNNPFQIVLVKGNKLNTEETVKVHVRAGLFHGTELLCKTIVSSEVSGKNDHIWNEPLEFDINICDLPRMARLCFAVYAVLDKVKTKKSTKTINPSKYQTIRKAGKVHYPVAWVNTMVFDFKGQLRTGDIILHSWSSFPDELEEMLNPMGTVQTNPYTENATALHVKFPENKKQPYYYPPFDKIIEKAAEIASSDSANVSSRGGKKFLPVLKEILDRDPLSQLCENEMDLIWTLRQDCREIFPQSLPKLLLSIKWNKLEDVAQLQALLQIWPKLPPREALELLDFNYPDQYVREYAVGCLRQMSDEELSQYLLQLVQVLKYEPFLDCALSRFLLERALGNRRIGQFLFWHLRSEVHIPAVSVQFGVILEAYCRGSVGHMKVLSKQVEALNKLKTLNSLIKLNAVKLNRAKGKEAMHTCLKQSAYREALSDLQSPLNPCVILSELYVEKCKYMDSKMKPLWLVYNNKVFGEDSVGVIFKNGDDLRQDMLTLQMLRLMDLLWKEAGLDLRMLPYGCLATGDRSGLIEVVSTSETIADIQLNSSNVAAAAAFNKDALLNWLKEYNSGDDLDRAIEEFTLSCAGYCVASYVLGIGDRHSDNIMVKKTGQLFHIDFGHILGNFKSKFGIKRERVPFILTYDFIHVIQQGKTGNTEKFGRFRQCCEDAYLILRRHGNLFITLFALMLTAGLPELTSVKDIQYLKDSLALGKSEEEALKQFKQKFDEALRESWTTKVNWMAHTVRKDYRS
Chain of Phosphatidylinositol 4,5-bisphosphate 3-kinase catalytic subunit alpha isoform (P42337 whole entry, canonical isoform): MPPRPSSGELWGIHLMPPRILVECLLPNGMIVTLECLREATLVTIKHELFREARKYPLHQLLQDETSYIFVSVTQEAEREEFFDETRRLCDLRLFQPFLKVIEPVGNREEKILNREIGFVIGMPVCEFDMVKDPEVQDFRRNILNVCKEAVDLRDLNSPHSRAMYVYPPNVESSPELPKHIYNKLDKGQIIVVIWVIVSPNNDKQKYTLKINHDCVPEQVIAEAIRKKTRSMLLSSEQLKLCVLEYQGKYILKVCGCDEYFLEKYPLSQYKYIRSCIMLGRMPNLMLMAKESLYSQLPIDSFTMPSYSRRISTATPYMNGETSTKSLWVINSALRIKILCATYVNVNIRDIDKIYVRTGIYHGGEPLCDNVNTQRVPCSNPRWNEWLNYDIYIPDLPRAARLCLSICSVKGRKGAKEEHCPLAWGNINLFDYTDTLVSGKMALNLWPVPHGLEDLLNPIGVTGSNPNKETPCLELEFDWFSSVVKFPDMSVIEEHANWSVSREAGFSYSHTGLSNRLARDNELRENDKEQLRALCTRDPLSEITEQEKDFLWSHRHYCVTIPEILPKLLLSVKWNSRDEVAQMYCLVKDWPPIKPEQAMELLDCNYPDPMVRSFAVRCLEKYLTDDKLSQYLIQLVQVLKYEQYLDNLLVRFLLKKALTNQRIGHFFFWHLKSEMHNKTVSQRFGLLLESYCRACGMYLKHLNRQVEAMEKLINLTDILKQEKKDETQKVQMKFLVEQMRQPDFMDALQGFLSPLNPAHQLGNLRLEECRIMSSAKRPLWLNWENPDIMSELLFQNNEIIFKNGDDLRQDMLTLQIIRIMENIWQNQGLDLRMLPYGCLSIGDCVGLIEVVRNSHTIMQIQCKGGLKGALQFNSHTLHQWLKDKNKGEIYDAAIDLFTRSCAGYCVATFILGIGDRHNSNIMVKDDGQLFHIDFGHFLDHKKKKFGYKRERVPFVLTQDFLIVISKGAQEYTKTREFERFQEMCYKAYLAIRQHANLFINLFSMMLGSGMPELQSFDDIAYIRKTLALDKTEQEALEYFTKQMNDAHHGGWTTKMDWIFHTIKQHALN

As to `COc1ccc(-c2nnc(SCc3cccc(C)c3)o2)c(O)c1`, in series [1], the “inhibition (INH)” value was determined as 16.28%. In series [2], this compound had an OD of 1.12.

For `Cc1ccc(-c2nnc(SCc3ccc(Cl)cc3)o2)c(O)c1`, the “inhibition (INH)” value in series [1] is listed as 13.4%. In series [2], this compound gave an OD of 0.75.

As to `COc1cccc(CSc2nnc(-c3ccc(OC)cc3O)o2)c1`, the “inhibition (INH)” value in [1] worked out at 11.06%. This compound registered an OD in [2] of 0.71.

What is called pIC50 is the IC50 on a negative log10 scale, so that one unit is a factor of ten. Read a low pIC50 as a high IC50. With `COc1ccc(-c2nnc(SCc3cccc([N+](=O)[O-])c3)o2)c(O)c1`, the pIC50 in series [3] is under 4.00; in series [4] it was 4.53; in series [5], 4.75; in series [6], 5.61. Besides, the “inhibition (INH)” value in series [1] came out at 19.33%. Besides, in series [2], the OD worked out at 0.86.

For `Cc1ccc(C(=O)O)c(O)c1`, the “inhibition (INH)” value in series [1] stood at 3.52%.

For the compound `COc1ccc(-c2nnc(SCc3cccc(Cl)c3)o2)c(O)c1`, the pIC50 in series [3] was 4.36; in [4], under 4.00; in series [5], 4.81; in series [6] it was 5.73. The “inhibition (INH)” value in series [1] is given as 22.03%. This compound also had an OD in series [2] of 0.9.

`COc1ccc(-c2nnc(SCc3ccc(C)cc3)o2)c(O)c1`: the “inhibition (INH)” value in [1] is 6.29%. The compound further came in with an OD in series [2] of 0.9.

As for `Cc1ccc(-c2nnc(SCc3ccc([N+](=O)[O-])cc3)o2)c(O)c1`, the Activity in [7] was 96.35%; in series [8], 26.59%; in [9], 6.26%; in [10], 2.16%; in series [11] it was 6.69%; in series [12], “Dose-dependent effect”. Further, in series [13], the Activity was found to be 27.4%. In addition, the pIC50 in series [3] was under 4.00; in series [4], 4.59; in series [5] it was 4.26; in series [6], 6.51. Moreover, in series [1], the “inhibition (INH)” value turned out to be 38.76%. In series [2], this compound had an OD of 0.89.

Take `Cc1ccc(-c2nnc(SCc3ccccc3[N+](=O)[O-])o2)c(O)c1`: in series [1], the “inhibition (INH)” value turned out to be 11.42%. The compound further registered an OD in [2] of 0.74.

With `COc1ccc(-c2nnc(SCc3ccccc3F)o2)c(O)c1`, the pIC50 in [3] was 4.29; in series [4] it was 4.72; in series [5], 4.47; in series [6] it was 6.23. For the same compound, in [1], the “inhibition (INH)” value is 34.35%. Also, the OD in [2] came out at 0.79.

Consider `COc1ccc(CSc2nnc(-c3ccc(C)cc3O)o2)cc1`, for which, in series [1], the “inhibition (INH)” value stood at 13.67%. In series [2], this compound displayed an OD of 0.83.

In the case of `Cc1ccc(-c2nnc(SCc3ccccc3F)o2)c(O)c1`, the “inhibition (INH)” value in series [1] is given as -6.92%. This compound had an OD in [2] of 0.82.

For `COc1ccc(C(=O)O)c(O)c1` [4-METHOXYSALICYLIC ACID], the “inhibition (INH)” value in series [1] is listed as 7.34%.

For `COc1ccc(-c2nnc(SCc3ccc([N+](=O)[O-])cc3)o2)c(O)c1`, the “inhibition (INH)” value in series [1] worked out at 14.39%. In addition, the OD in series [2] came to 0.83.

Take `Cc1ccc(CSc2nnc(-c3ccc(C)cc3O)o2)cc1`: in [1], the “inhibition (INH)” value is given as 11.42%. The same compound came in with an OD in series [2] of 0.65.

Turning to `COc1ccc(-c2nnc(SCc3ccc(Cl)cc3)o2)c(O)c1`, the “inhibition (INH)” value in series [1] came out at 11.96%. Further, the OD in series [2] worked out at 0.87.

As for `Cc1ccc(-c2nnc(SCc3ccccc3)o2)c(O)c1`, the “inhibition (INH)” value in [1] is 9.08%. This compound gave an OD in series [2] of 0.86.

`Cc1ccc(-c2nnc(SCc3cccc(Cl)c3)o2)c(O)c1`: in [1], the “inhibition (INH)” value was -0.72%. The OD in series [2] was 0.7.

With `COc1cccc(CSc2nnc(-c3ccc(C)cc3O)o2)c1`, the pIC50 in [3] is 4.87; in series [4], under 4.00; in series [5] it was 5.71; in series [6], 5.59. The “inhibition (INH)” value in series [1] was 20.59%. In series [2], this compound gave an OD of 0.87.

In the case of `Cc1ccc(-c2nnc(SCc3ccccc3Cl)o2)c(O)c1`, the “inhibition (INH)” value in series [1] stood at 8.99%. For the same compound, in series [2], the OD turned out to be 0.79.

Regarding `C/C=C/C[C@@H](C)[C@@H](O)[C@H]1C(=O)N[C@@H](CC)C(=O)N(C)CC(=O)N(C)[C@@H](CC(C)C)C(=O)N[C@@H](C(C)C)C(=O)N(C)[C@@H](CC(C)C)C(=O)N[C@@H](C)C(=O)N[C@H](C)C(=O)N(C)[C@@H](CC(C)C)C(=O)N(C)[C@@H](CC(C)C)C(=O)N(C)[C@@H](C(C)C)C(=O)N1C` [CYCLOSPORINE], the “inhibition (INH)” value in series [1] is given as 69.77%.

As to `COc1ccc(-c2nnc(SCc3ccccc3Cl)o2)c(O)c1`, in series [1], the “inhibition (INH)” value was determined as 17.36%. The compound also came in with an OD in [2] of 0.89.

In the case of `Cc1ccc(-c2nnc(SCc3ccc(F)cc3)o2)c(O)c1`, in series [1], the “inhibition (INH)” value came to 4.5%. The compound further gave an OD in [2] of 0.82.

`Cc1ccc(-c2nnc(SCc3cccc([N+](=O)[O-])c3)o2)c(O)c1`: the “inhibition (INH)” value in [1] is -4.36%. The same compound registered an OD in [2] of 0.81.

As to `Cc1cccc(CSc2nnc(-c3ccc(C)cc3O)o2)c1`, the “inhibition (INH)” value in series [1] is recorded as 5.22%. For the same compound, the OD in series [2] is on record as 0.8.

As to `O=c1cc(N2CCOCC2)oc2c(-c3ccccc3)cccc12` [LY-294002], the pIC50 in series [4] was 6.24.

For `COc1ccc(-c2nnc(SCc3ccccc3[N+](=O)[O-])o2)c(O)c1`, in series [1], the “inhibition (INH)” value is listed as 3.96%. Also, the OD in [2] came out at 0.91.

With `COc1ccc(-c2nnc(SCc3ccc(F)cc3)o2)c(O)c1`, the negative logarithm of the IC50 (pIC50) was under 4.00 in series [3], 4.94 in series [4], 4.51 in series [5] and 6.01 in [6]. The “inhibition (INH)” value in series [1] amounted to 29.32%. In series [2], this compound showed an OD of 0.87.

As to `COc1ccc(-c2nnc(SCc3ccccc3)o2)c(O)c1`, the “inhibition (INH)” value in series [1] was determined as 4.5%. In addition, the OD in series [2] is reported as 0.81.

Take `COc1ccc(CSc2nnc(-c3ccc(OC)cc3O)o2)cc1`: the “inhibition (INH)” value in series [1] turned out to be 11.33%. The compound further displayed an OD in series [2] of 0.75.
